Assay outcomes deposited in PubChem BioAssay by several laboratories.
Rows were chosen to be rich in hits. Some 2.7% of all compounds tested hit in one or more screens of this group.
CSN inh: CSN deneddylation inhibition; Q92905; Purified CSN, SCF-Nedd8-OG deneddylation, fluorescence polarization; inhibition, % at 12.5 µM; actives 0.38% (n = 360,000);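 active means pattern-corrected inhibition above about 35%, with an unprinted fluorescence ratio check between 0.5 and 1.5, limit read from the data, passing the limit was not always enough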;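 further: 0% = enzyme with substrate and 100% = substrate without enzyme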
Target sequence (Q92905 whole entry, looked up, one chain of several): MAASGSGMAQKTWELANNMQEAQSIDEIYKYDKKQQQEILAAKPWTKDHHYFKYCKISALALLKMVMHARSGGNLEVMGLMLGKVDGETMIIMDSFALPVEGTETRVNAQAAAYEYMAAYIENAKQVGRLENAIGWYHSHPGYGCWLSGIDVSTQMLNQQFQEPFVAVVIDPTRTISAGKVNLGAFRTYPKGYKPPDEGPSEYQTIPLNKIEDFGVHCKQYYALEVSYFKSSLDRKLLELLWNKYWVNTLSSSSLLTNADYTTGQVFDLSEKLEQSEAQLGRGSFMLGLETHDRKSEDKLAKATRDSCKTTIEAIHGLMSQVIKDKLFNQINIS
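Detection – fluorescence polarization · System – HEK293T-derived human Csn5 enzyme · Controls – substrate-only high control, full reaction low control · Timing – 90 min, room temperature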
HNF4A DNA FP: change in binding of human HNF4 alpha to DNA. HNF4a-FITC DNA binding, fluorescence polarization, 1 h. P41235. activity change, % at 10 µM. actives 0.3% (n = 360,000). AID 1224865; in the data active means activity change above about 30%, passing the limit was not always enough
TPT1 inhibitor: inhibitors of Candida albicans tRNA 2'-phosphotransferase TPT1; recombinant caTPT1, FP RNA substrate dephosphorylation; actives 0.81% (n = 300,000); inhibition, % at 5 µM;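 active means inhibition above the mean of all tested compounds plus 3 SD, set per screening campaign, cut at about 24% in these data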;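 further: plate controls were DMSO alone for no effect and ferristatin control at 100 nM for full effect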
NadD block: NadD (S. aureus) enzyme inhibition | purified NadD enzyme, colorimetric absorbance read-out | inhibition, % at 20 µM | actives 0.78% (n = 360,000) | AID 602399; in the data active means inhibition above about 26%
PP1 counter: PP1-alpha (human) inhibition in PP5 counter-screen; P62136; purified PP1alpha, OMFP fluorescence; inhibition, % at 6.7 µM; actives 0.9% (n = 320,000); AID 2235;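 active means inhibition above the mean inhibition of all tested compounds plus 3 SD, computed separately for each screening campaign, cut at about 15% in these data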
Rpn11 block: blocks the human proteasome subunit Rpn11. human 26S proteasome, Ub4-pepOG fluorescence polarization; 20S core pre-blocked with epoxomicin. O00487. actives 0.59% (n = 360,000). inhibition, % at 20 µM;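 active means inhibition at 20 µM, scaled to each plate's controls, above about 33%, limit read from the data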
Target sequence (O00487 whole entry, looked up): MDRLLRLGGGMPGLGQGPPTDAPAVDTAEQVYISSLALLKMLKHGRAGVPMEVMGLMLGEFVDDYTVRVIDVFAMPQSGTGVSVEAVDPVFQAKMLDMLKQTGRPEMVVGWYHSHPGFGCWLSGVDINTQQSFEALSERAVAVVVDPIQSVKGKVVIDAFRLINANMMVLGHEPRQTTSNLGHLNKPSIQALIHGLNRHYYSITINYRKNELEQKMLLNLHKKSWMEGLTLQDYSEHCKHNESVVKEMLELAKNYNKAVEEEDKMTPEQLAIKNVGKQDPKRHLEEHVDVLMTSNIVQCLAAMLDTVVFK
NadD inh conf: NadD (S. aureus) inhibition, single concentration confirmation; purified S. aureus NadD, colorimetric enzyme assay; shares compounds with NadD block; inhibition, % at 20 µM; actives 13% (n = 2,000); AID 624309; in the data active means inhibition mostly above about 42%, no sharp cut-off; inactive means mostly below about 42%
* = called active by the depositor; / = no result shown.

SMILES | CSN inh | HNF4A DNA FP | TPT1 inhibitor | NadD block | PP1 counter | Rpn11 block | NadD inh conf
Cc1c2ccccc2nc2ccccc12 | 4 | -2 | -1 | 1 | 1 | 16 | /
CCc1ccc(N2CSC3=C(C#N)C(c4cccs4)CC(=O)N3C2)cc1 (centres undefined) | 36* | -13 | 2 | 72* | 7 | 9 | 4
O=S(=O)(Nc1cccc(-c2cn3cccnc3n2)c1)c1ccc(-c2ccccc2)cc1 | 0 | 3 | 1 | 40* | 4 | 4 | 41
O=C(O)COc1ccccc1/C=N/NC(=O)c1cc(-c2ccc(Cl)cc2)nc2ccccc12 | -4 | -3 | 0 | 24* | 6 | 10 | 53*
CCn1c2ccccc2c2cc(NC(=O)CSc3nccc(=O)[nH]3)ccc21 | -1 | 5 | 5 | 41* | -2 | 12 | 50*
N#Cc1ccc(C=NN2CCCCCC2)cc1 | -7 | 0 | / | -4 | / | 3 | /
Cc1ccc(N2CSC3=C(C#N)C(c4cccs4)CC(=O)N3C2)cc1 (centres undefined) | 25 | -4 | 6 | 31* | 9 | 12 | 10
CC1CCCCC12NC(=O)N(CC(=O)N1CCN(Cc3ccc(C#N)cc3)CC1)C2=O (centres undefined) | 2 | -2 | / | -7 | -3 | 4 | /
COc1ccc(CC(N)c2csc(NC(=O)c3cc(C(C)(C)C)oc3C)n2)cc1 (centres undefined) | -1 | 8 | / | 33* | / | 6 | -5
O=C(Nc1ccc(S(=O)(=O)Nc2nccs2)cc1)c1cc(-c2ccccc2)nc2ccccc12 | -2 | -1 | -1 | 46* | 5 | 6 | 50*
CCN(CC)C(=O)C1=C(C)N(Cc2ccc(OC)cc2)C(=O)C(CC(=O)NCc2cccc3ccccc23)C1 (centres undefined) | 2 | 0 | / | 2 | / | 2 | /
O=C1OC(c2cccs2)=N/C1=C\c1ccc(-c2ccccc2Cl)o1 | 23 | 17 | / | 39* | / | 87* | 4
CCOc1ccccc1/C=N/NC(=O)c1c(C)nc2ccc(Br)cn12 | -3 | 2 | -1 | 0 | -1 | -7 | /
O=c1oc2ccccc2cc1-c1csc(Nc2nc3c(F)cccc3s2)n1 | -3 | 7 | 4 | 57* | -3 | 31 | 1
COc1cc(CCNC2=CC(=O)c3ncccc3C2=O)ccc1O | 3 | 6 | / | 4 | / | -6 | /
Cc1ccc(C)c(N2CCN(c3ccc4cc(S(=O)(=O)N5CCCCC5)ccc4n3)CC2)c1 | 1 | -3 | 0 | 32* | -3 | 4 | 16
C#Cc1ccc([C@@H]2C=C(C(=O)N3CCOCC3)O[C@H](OCc3ccc(CO)cc3)C2)cc1 | -2 | 2 | -1 | -6 | 0 | -4 | /
Cc1ccc(C(=O)Nc2ccccc2C(=O)O)cc1S(=O)(=O)NCc1ccccc1 | 2 | 1 | 2 | 6 | 0 | 8 | /
N#Cc1ccccc1CN1C(=O)S/C(=C/c2cccn2-c2ccc(C(=O)O)cc2)C1=O | 29 | -7 | -3 | 7 | 2 | -13 | /
COc1ccc(-c2nc(-c3ccccc3)c(-c3cc([N+](=O)[O-])ccc3C)[nH]2)cc1O | 2 | 1 | 2 | 14 | 5 | -3 | /
CC(C)n1c(CNC(=O)c2ccccc2F)nnc1SCC(=O)NC1CCCCC1 | 6 | -6 | / | 32* | / | 24 | 16
COCCN(CCOC)Cc1cc(=O)oc2cc(C)c(C)cc12 | -4 | -1 | / | -3 | / | 6 | /
CN(Cc1ccccn1)C(=O)C1CCC(=O)N(Cc2cccc(C(F)(F)F)c2)C1 (centres undefined) | -4 | -1 | 3 | 2 | -1 | 5 | /
CC(C)C(=O)Nc1ccc(-c2nnc(-c3ccccc3)o2)cc1 | -3 | -1 | / | -2 | / | 9 | /
CCCOc1ccc(C(=O)N/N=C/c2ccc(-c3ccc(S(=O)(=O)Nc4ncccn4)cc3)o2)cc1 | 4 | -3 | 7 | 32* | 3 | 24 | 49*
SMILES | CSN inh | HNF4A DNA FP | TPT1 inhibitor | NadD block | PP1 counter | Rpn11 block | NadD inh conf
O=c1[nH]c(Cn2nnc(-c3ccccc3)n2)nc2scc(-c3ccccc3)c12 | 3 | 4 | 0 | 30* | 5 | 6 | 21
O=C1COc2ccc(S(=O)(=O)N3CCCC3)cc2N1 | 3 | 0 | -3 | -2 | 0 | -2 | /
COc1ccc(NC(=O)CN(C)C(=O)c2cccc(-n3cccc3)c2)cc1 | 30 | 26 | 0 | 1 | 1 | -20 | /
O=C(O)c1ccc(/C=C/c2nc3ccccc3c(=O)[nH]2)cc1 | 0 | -2 | -4 | -1 | -5 | -2 | /
CCNC(=O)C1CCCN1C(=O)C(CCCN=C(N)N)NC(=O)C(CC(C)C)NC(=O)C(Cc1cn(Cc2ccccc2)cn1)NC(=O)C(Cc1ccc(O)cc1)NC(=O)C(CO)NC(=O)C(Cc1c[nH]c2ccccc12)NC(=O)C(Cc1cnc[nH]1)NC(=O)C1CCC(=O)N1 (centres undefined) | 0 | 3 | -2 | 1 | -3 | -11 | /
O=S(=O)(c1ccc(Cl)cc1)N1CCN(c2nc(-c3cccs3)nc3ccccc23)CC1 | -20 | 7 | / | 30* | / | 2 | 28
Cc1[nH]c2ccccc2c1/C=C/c1nc2ccccc2c(=O)n1-c1ccc([N+](=O)[O-])cc1 | -5 | 8 | 2 | 34* | 4 | -1 | 7
CSc1ccccc1C(=O)N1CCC(n2nccc2NC(=O)C(C)(C)C)CC1 | -2 | 3 | 3 | 2 | -2 | -20 | /
CCCCn1c(=O)c2c(O)cc(=O)oc2c2ccccc21 | 3 | 12 | 16 | 2 | 5 | 11 | /
O=C(CSc1nnc(-c2ccccn2)n1Cc1ccco1)c1ccc(-c2ccccc2)cc1 | 6 | -2 | 0 | 50* | 12 | 18 | 9
CCOC(=O)c1cc(-c2cccs2)nc2onc(C)c12 | 4 | -3 | 2 | 0 | -4 | -1 | /
COc1ccc2c(Cl)c(C(=O)OCC(=O)c3ccc4c(c3)NC(=O)CO4)sc2c1Cl | 0 | 0 | / | 40* | / | -2 | 0
Cc1ccc(S(=O)(=O)N2CCOCC2)cc1NC(=O)CSc1nnc(COc2ccccc2F)n1N | 3 | -1 | / | 10 | / | -1 | /
O=C(NCc1nc2ccccc2[nH]1)C1=C[C@@H](c2csc3ccccc23)C[C@@H](OCc2ccc(CO)cc2)O1 | 6 | 8 | 1 | 34* | 1 | 36 | 39
COc1ccc(/C=N/NC(=O)c2cc(-c3ccc(C)cc3C)nc3ccccc23)cc1COC(C)=O | 3 | -1 | -1 | 38* | 4 | 6 | -3
O=C(/C=C/c1cccs1)Nc1ccc(N2CCOCC2)c(S(=O)(=O)Nc2cc(Cl)ccc2Cl)c1 | 4 | 5 | 6 | 34* | -2 | 7 | 16
CCOC(=O)/C=C1\CC(C(=O)OCC)Oc2c(OC)cccc21 (centres undefined) | 0 | 1 | / | 39* | / | 0 | 38
